Test results reported in ChEMBL document CHEMBL1240314, “Small-molecule inhibitor of p53 binding to mitochondria protects mice from gamma radiation” (2006).
Active and inactive are the calls of the source. The calls are words filed in the database; no cut-off is given here.

Columns and labels:
Fibroblast = experiment: Antiapoptotic activity against TNF-alpha induced apoptosis in mouse fibroblast assessed as cell survival at 0.1 uM to 10 uM by methylene blue assay in presence of 0.5 ug/ml cycloheximidine after 24 hrs; format: functional, cell-based
[1] = target: Cellular tumor antigen p53 (Homo sapiens) (UniProt P04637); experiment: Inhibition of p53-dependent transcription of noxa in UV-induced human MCF7 cells; format: cell-based
How it was run: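 Northern analysis of MCF7 cells, p53 wild-type and shRNA p53-knockdown. Induction by UV 8.5 J m–2 or Dox […]. RNA isolated 18 h after treatment; 10 µg hybridised with 32P-labelled full-length cDNA probes for Bax, Noxa or Puma. 18S rRNA used as loading control.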

MCF7 = experiment: Induction of Bax gene expression in human MCF7 cells; format: functional, cell-based
How it was run: (§1)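 Northern blot: 10 mg RNA (so in the source) isolated 18 h after UV (8.5 J m–2) or doxorubicin (125 mg ml–1 as printed) from MCF7 or U2OS cells and p53-knockdown (lentiviral shRNA) counterparts; hybridized with 32P-labeled full-length cDNA probes for Bax, Noxa, Puma; 18S rRNA loading control.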

[2] = target: Cellular tumor antigen p53 (Homo sapiens) (UniProt P04637); experiment: Inhibition of p53-dependent transcription of bax in human U2OS cells; format: cell-based
How it was run: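 Northern analysis of U2OS cells, p53 wild-type and shRNA p53-knockdown. Induction by UV 8.5 J m–2 or Dox […]. RNA isolated 18 h after treatment; 10 µg hybridised with 32P-labelled full-length cDNA probes for Bax, Noxa or Puma. 18S rRNA used as loading control.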

U2OS = experiment: Induction of Bax gene expression in human U2OS cells; format: functional, cell-based; how it was run: as §1
[3] = target: Cellular tumor antigen p53 (Homo sapiens) (UniProt P04637); experiment: Binding affinity to p53 transfected in human […] cells assessed as reduction in p53 bound-Bcl-2 at 15 uM after 48 hrs; format: cell-based; conditions: HEK293
How it was run: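 293T cells cotransfected with Flag-tagged wild-type Bcl-xL or Bcl-2 plus wild-type p53 plasmid; compound 15 mM (so in the source) applied 24 h after transfection; lysates (1 mg protein) immunoprecipitated with anti-Flag M2 gel, bound p53 detected with HRP-conjugated DO-1.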

Cellular tumor antigen p53 (Homo sapiens), sequence (P04637 whole entry, looked up): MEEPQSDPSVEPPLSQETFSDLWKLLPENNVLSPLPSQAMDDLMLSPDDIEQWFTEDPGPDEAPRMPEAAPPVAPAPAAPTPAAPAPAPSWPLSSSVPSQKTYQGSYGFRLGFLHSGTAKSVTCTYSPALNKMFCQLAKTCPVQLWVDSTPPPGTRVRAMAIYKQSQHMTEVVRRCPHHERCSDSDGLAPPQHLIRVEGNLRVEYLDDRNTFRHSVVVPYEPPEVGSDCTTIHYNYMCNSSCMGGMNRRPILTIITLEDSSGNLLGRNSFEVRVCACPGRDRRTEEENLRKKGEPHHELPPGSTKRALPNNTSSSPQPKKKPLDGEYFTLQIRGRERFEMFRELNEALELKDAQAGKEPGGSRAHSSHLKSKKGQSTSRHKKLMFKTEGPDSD

NS(=O)(=O)C#Cc1ccccc1
Activity (Fibroblast): inactive | inhibition [1]: inactive | Activity (MCF7): inactive | inhibition [2]: inactive | Activity (U2OS): inactive | Activity [3]: Active
